Bioassay records deposited in PubChem by several laboratories.
Shown are actives, neighbours in structure and some others; about 2.9% of the full set was active somewhere.
NALP1 yeast inh – NALP1 inflammasome inhibitors in reconstituted yeast, colorimetric, S. cerevisiae, triplicate retest. S. cerevisiae NALP1/ASC/caspase-1 growth, X-gal OD620, 72 h. inhibition, % at 10 µM. 280,000 tested, 0.61% active. AID 2071, 2009; in the data active = inhibition mostly above about 24%, no sharp cut-off; inactive = mostly below about 32%
IMP-1 inh-1 – IMP-1 metallo-beta-lactamase inhibitors, primary screen, biochemical, epi-absorbance readout, Pseudomonas aeruginosa enzyme. metallo-beta-lactamase IMP-1 (Pseudomonas aeruginosa). inhibition, % at 5.6 µM. AID 1556, 2009. purified IMP-1, nitrocefin hydrolysis, epi-absorbance fluorescence. 290,000 tested, 0.45% active;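 active = inhibition above the mean plus 3 SD of all compounds in the same screening run, cut at about 4.5% in these data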;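 also: 0% = IMP-1 with DMSO and 100% = DMSO wells lacking enzyme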
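System: purified IMP-1 / Input: IMP-1 dispensed at 0.2 nM / Medium: 50 mM HEPES pH 7.1, 50 µM ZnSO4, 0.05% Brij 35 / Timing: 15 min enzyme–compound preincubation, then 25 min nitrocefin reaction, 25 °C / Technique: plate fluorescence quenching by hydrolysis product, ex 480/em 530 nm / Repeats: singlicate testing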
FID counter – compounds displacing fluorescent DNA intercalator, primary screen, artefact control for HCV NS3 helicase inhibitor project, biochemical, FID fluorescence; DNA fluorescent intercalator displacement; inhibition, % at 7.9 µM; 290,000 tested, 0.17% active; AID 1845, 2009; in the data active = inhibition above about 37%;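 also: 0% = vehicle and 100% = reference compound; higher means more ethidium bromide displaced from hairpin DNA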
UBC9 SUMO inh – inhibitors of in vitro SUMOylation cascade, primary screen, biochemical, HTRF, uHTS. HTRF SUMOylation assay, SAE1/SAE2 + UBC9. SUMO-conjugating enzyme UBC9 (Homo sapiens), P63279. inhibition, % at 35 µM. 290,000 tested, 0.36% active; in the data active = inhibition above about 50%, passing the limit was not always enough; inconclusive = no clear call, values can overlap the other calls
Target sequence (P63279 whole entry, looked up): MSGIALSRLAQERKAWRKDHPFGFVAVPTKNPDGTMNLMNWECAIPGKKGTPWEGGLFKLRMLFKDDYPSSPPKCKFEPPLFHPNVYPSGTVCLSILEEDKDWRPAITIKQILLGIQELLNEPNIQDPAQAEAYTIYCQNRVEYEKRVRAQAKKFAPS
Mot1-301 SUMO – yeast Mot1-301 growth rescue at high temperature, primary screen, SUMOylation pathway inhibitor project, S. cerevisiae, ATP luminescence, 38.5C; S. cerevisiae Mot1-301 growth rescue; percent above DMSO median, 100 means doubled; growth rescue, % at 18.8 µM; 320,000 tested, 1% active; AID 2716, 2010;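 active = every valid replicate shows activation above 250% relative to neutral control wells; inactive = the rest, any valid replicate at or below 250%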;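 also: OY570 slx delta 5 strain wells were the positive control but not used for scaling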
VIM-2 inhibitor – VIM-2 metallo-beta-lactamase inhibitors, primary screen, biochemical, epi-absorbance readout, Pseudomonas aeruginosa enzyme. purified VIM-2, nitrocefin hydrolysis, epi-absorbance fluorescence. 290,000 tested, 0.89% active. inhibition, % at 5.6 µM;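 active = inhibition above the mean of all tested compounds plus 3 SD, cutoff set per screening run, cut at about 7.5% in these data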;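 also: red hydrolysis product quenches plate fluorescence so inhibitors raise well fluorescence; 0% = enzyme with DMSO and 100% = DMSO without enzyme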
IMP-1 inh-2 – IMP-1 metallo-beta-lactamase inhibitors, confirmation, selectivity assay for selective VIM-2 inhibitor project, biochemical, epi-absorbance readout, triplicate. 1,300 tested, under 10 active. purified IMP-1, nitrocefin hydrolysis, epi-absorbance fluorescence. shares compounds with VIM-2 inhibitor. AID 1856, 2009. inhibition, % at 5.6 µM; call rule not given here;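 also: 0% = enzyme with vehicle and 100% = vehicle without enzyme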
VIM-2 FRET ctr – VIM-2 inhibitors in FRET format, confirmation, artefact control for selective VIM-2 inhibitor project, biochemical, epi-absorbance artifact exclusion | purified VIM-2, CCF2 FRET substrate hydrolysis | inhibition, % at 5.6 µM | AID 1857, 2009 | shares compounds with VIM-2 inhibitor | 1,300 tested, 23% active;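 active = inhibition above the mean of all tested compounds plus 3 SD, cut at about 19% in these data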;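 also: 0% = VIM-2 plus DMSO and 100% = no enzyme wells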
TEM-1 counter – TEM-1 serine beta-lactamase inhibitors, counter-screen for VIM-2 inhibitor project, biochemical, epi-absorbance, HTS | shares compounds with VIM-2 inhibitor | Purified TEM-1, nitrocefin hydrolysis, epi-absorbance fluorescence | inhibition, % at 5.6 µM | 1,300 tested, 3% active;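 active = inhibition above that campaign's mean inhibition plus 3 SD, cut at about 0.46% in these data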;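 also: 0% = TEM-1 with DMSO and 100% = TEM-1 with 100 µM potassium clavulanate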
Target sequence (P62593 whole entry, looked up): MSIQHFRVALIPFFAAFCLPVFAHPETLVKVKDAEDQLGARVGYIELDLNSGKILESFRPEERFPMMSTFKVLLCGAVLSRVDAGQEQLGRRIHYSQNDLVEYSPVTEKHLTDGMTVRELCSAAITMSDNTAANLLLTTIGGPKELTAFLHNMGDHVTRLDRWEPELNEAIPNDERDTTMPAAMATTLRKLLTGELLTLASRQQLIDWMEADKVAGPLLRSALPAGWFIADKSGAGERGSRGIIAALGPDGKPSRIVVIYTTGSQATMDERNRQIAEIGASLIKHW
VIM-2 inh conf – VIM-2 metallo-beta-lactamase inhibitors, confirmation, biochemical, epi-absorbance, hits shared with IMP-1 screen; inhibition, % at 5.6 µM; 1,300 tested, 96% active; purified VIM-2, nitrocefin hydrolysis; AID 2187, 2009; shares compounds with VIM-2 inhibitor;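 active = inhibition of the VIM-2 beta-lactamase enzyme above about 11% from the earlier first-round screen, limit read from the data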;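 also: 0% = VIM-2 with DMSO and 100% = buffer wells without enzyme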
* marks the source's active call; other numbers are inactive results; ? = inconclusive; . = no result given.

SMILES	NALP1 yeast inh	IMP-1 inh-1	FID counter	UBC9 SUMO inh	Mot1-301 SUMO	VIM-2 inhibitor	IMP-1 inh-2	VIM-2 FRET ctr	TEM-1 counter	VIM-2 inh conf
Cc1ccsc1C(=O)OCC(=O)NCc1ccccc1	.	.	.	.	5.0	.	.	.	.	.
CCCCN(Cc1cc2cc(C)ccc2[nH]c1=O)C(=O)c1ccccn1	.	-3.7	-32.2	0.9	-19.8	-3.2	.	.	.	.
CCN(CC)C(=O)CSc1nc2ccc(NC(=O)CSc3nccn3C)cc2s1	-7.5	-3.0	-10.6	-13.6	-1.3	20.9*	-2.6	51.7*	-6.6	36.2*
O=C(CSc1nnc(NC(=O)Cc2ccccc2)s1)NCC1CCCO1 (centres undefined)	19.8	-1.3	-8.7	-18.8	257.1	-0.9	.	.	.	.
CNC(=O)c1cc(C(=O)c2ccc(Cl)cc2)c[nH]1	7.4	-2.0	-7.3	13.7	10.0	-1.5	.	.	.	.
CCN(CC)CCCNC(=O)C1CCN(c2ncnc3c2sc2cccc(F)c23)CC1	.	1.7	20.1	20.3	44.6	26.6*	-0.5	9.9	-6.0	38.8*
CC(Oc1ccc2c3c(c(=O)oc2c1)CCCC3)C(=O)NC1CC(C)(C)NC(C)(C)C1 (centres undefined)	14.0	-2.2	23.7	.	8.6	15.3*	-3.0	0.6	-5.8	20.1*
O=C(N1CCOCC1)N1CCN(S(=O)(=O)c2ccc(F)cc2)CC1	9.8	-5.5	-8.7	14.6	-16.3	1.0	.	.	.	.
CCN1C(=O)/C(=C2\SC(N3CCOCC3)=NC2=O)c2ccccc21	-3.3	-1.5	-2.3	-6.1	.	15.0*	-1.8	-0.6	-6.6	23.9*
Cn1c(C(=O)NCCCN2CCN(c3ccccc3F)CC2)cc2c(=O)n(C)c3ccccc3c21	23.2	-0.8	8.2	-18.7	-7.7	15.3*	-2.8	-3.3	-5.9	25.2*
O=C(CSc1nnc(NC(=O)c2ccccc2F)s1)NCC1CCCO1 (centres undefined)	-5.3	-1.9	-11.8	5.5	-5.3	15.0*	-3.1	28.2*	-6.8	17.4*
Cc1nc(C)c(-c2ccc(SCc3ccccc3C)nn2)s1	11.9	-1.7	-36.2	-2.6	7.4	-2.0	.	.	.	.
Cc1ccc(COc2ccsc2-c2n[nH]c(=S)n2C)cc1	3.7	-2.8	-19.7	-6.3	-5.1	34.1*	-3.0	61.5*	-7.4	40.6*
CCn1c(=O)c2cc(C(=O)NCCN(C)C)sc2c2ccccc21	15.9	-0.9	3.7	19.9	16.1	12.9*	-1.9	0.9	-4.8	20.0*
COc1ccc(N2CCN(C(=O)C3CCCN(S(=O)(=O)c4ccc(C)cc4)C3)CC2)cc1 (centres undefined)	14.3	-2.9	-43.1	-13.8	18.3	-0.8	.	.	.	.
CCCCCCn1c2c(c(=N)c3c1CCC3)CCC2	15.1	-1.5	6.3	8.1	11.6	0.7	.	.	.	.
CC(=O)N1CCN(C(=S)c2ccc(N(C)C)cc2)CC1	-12.7	-2.8	4.7	-6.7	-6.9	1.4	.	.	.	.
Cc1ccc(OCC(=O)NCCc2c[nH]c3ccccc23)cc1	1.8	-3.3	-12.8	14.7	12.8	1.2	.	.	.	.
